Test results as given in ChEMBL document CHEMBL1275306, “Synthesis and cytotoxicity evaluation of 1-[3-(9H-carbazol-4-yloxy)-2-hydroxypropyl]-3-aryl-1H-pyrazole-5-carboxylic acid derivatives” (Eur J Med Chem, 2010).
Activity calls are given as the source filed them.

Key:
Type in all cases: functional, cell-based
SK-N-SH [1] = assay: Cytotoxicity against human SK-N-SH cells after 48 hrs by SRB assay
Method in brief: (§1)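 Cells grown in minimal essential medium with 10% FBS, penicillin and streptomycin, then exposed in triplicate to […] test agent or doxorubicin for 48 h at 37 °C under 5% CO2. Cells fixed with cold TCA, stained with 0.4% SRB in 1% acetic acid; bound dye dissolved in buffer, OD read at 565 nm. Viability expressed as % of untreated cells; IC50 by non-linear regression.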

SK-N-SH [2] = assay: Cytotoxicity against human SK-N-SH cells at 0.1 to 5 uM by SRB assay; details: TDE = time-dependent effect; method in brief: as §1
SK-N-SH [3] = assay: Cytotoxicity against human SK-N-SH cells at 0.5 uM after 48 hrs by SRB assay
SK-N-SH [4] = assay: Cytotoxicity against human SK-N-SH cells at 5 uM after 48 hrs by SRB assay; method in brief: as §1
MCF7 [5] = assay: Cytotoxicity against human MCF7 cells at 0.1 to 5 uM by SRB assay; details: TDE = time-dependent effect; method in brief: as §1
MCF7 [6] = assay: Cytotoxicity against human MCF7 cells after 48 hrs by SRB assay; method in brief: as §1
A549 [7] = assay: Cytotoxicity against human A549 cells after 48 hrs by SRB assay; method in brief: as §1
A549 [8] = assay: Cytotoxicity against human A549 cells at 0.1 to 5 uM by SRB assay; details: TDE = time-dependent effect; method in brief: as §1
SK-N-SH [9] = assay: Cytotoxicity against human SK-N-SH cells at 0.1 uM after 48 hrs by SRB assay; method in brief: as §1

Measured: Activity

COc1ccc(-c2cc(C(=O)O)n(CC(O)COc3cccc4[nH]c5ccccc5c34)n2)cc1 (stereo not drawn)
active: SK-N-SH [1] Dose-dependent effect | SK-N-SH [2] tde | SK-N-SH [3] | SK-N-SH [4] | MCF7 [5] tde | MCF7 [6] Dose-dependent effect | A549 [7] Dose-dependent effect | A549 [8] tde

O=C(O)c1cc(-c2ccccc2[N+](=O)[O-])nn1CC(O)COc1cccc2[nH]c3ccccc3c12 (stereo not drawn)
active: SK-N-SH [1] Dose-dependent effect | SK-N-SH [2] tde | SK-N-SH [3] | MCF7 [5] tde | MCF7 [6] Dose-dependent effect | A549 [7] Dose-dependent effect | A549 [8] tde

Cc1ccc(-c2cc(C(=O)O)n(CC(O)COc3cccc4[nH]c5ccccc5c34)n2)cc1 (stereo not drawn)
active: SK-N-SH [1] Dose-dependent effect | SK-N-SH [2] tde | SK-N-SH [3] | MCF7 [5] tde | MCF7 [6] Dose-dependent effect | A549 [7] Dose-dependent effect | A549 [8] tde

COc1cccc(-c2cc(C(=O)O)n(CC(O)COc3cccc4[nH]c5ccccc5c34)n2)c1 (stereo not drawn)
active: SK-N-SH [1] Dose-dependent effect | SK-N-SH [2] tde | SK-N-SH [3] | MCF7 [5] tde | MCF7 [6] Dose-dependent effect | A549 [7] Dose-dependent effect | A549 [8] tde

O=C(O)c1cc(-c2cccc([N+](=O)[O-])c2)nn1CC(O)COc1cccc2[nH]c3ccccc3c12 (stereo not drawn)
active: SK-N-SH [1] Dose-dependent effect | SK-N-SH [2] tde | SK-N-SH [3] | MCF7 [5] tde | MCF7 [6] Dose-dependent effect | A549 [7] Dose-dependent effect | A549 [8] tde

O=C(O)c1cc(-c2ccc([N+](=O)[O-])cc2)nn1CC(O)COc1cccc2[nH]c3ccccc3c12 (stereo not drawn)
active: SK-N-SH [1] Dose-dependent effect | SK-N-SH [2] tde | SK-N-SH [3] | MCF7 [5] tde | MCF7 [6] Dose-dependent effect | A549 [7] Dose-dependent effect | A549 [8] tde

Cc1cccc(-c2cc(C(=O)O)n(CC(O)COc3cccc4[nH]c5ccccc5c34)n2)c1 (stereo not drawn)
active: SK-N-SH [1] Dose-dependent effect | SK-N-SH [2] tde | SK-N-SH [3] | SK-N-SH [4] | MCF7 [5] tde | MCF7 [6] Dose-dependent effect | A549 [7] Dose-dependent effect | A549 [8] tde | SK-N-SH [9]

COc1cccc2c1C(=O)c1c(O)c3c(c(O)c1C2=O)C[C@@](O)(C(=O)CO)C[C@@H]3O[C@H]1C[C@H](N)[C@H](O)[C@H](C)O1
active: SK-N-SH [1] Dose-dependent effect | SK-N-SH [2] tde | MCF7 [5] tde | MCF7 [6] Dose-dependent effect | A549 [7] Dose-dependent effect | A549 [8] tde
